Data on 20 compounds can be found in publication PMC5008178 (Molecular Microbiology, 2015).

pEC50: −log10 of the molar value. Where two headings read alike, the source gives them in different places.

The target of one data set is Tar (Escherichia coli, UniProt P07017). The data set is described as follows: FRET response in receptorless cells expressing Tar as sole receptor. In kind it is cell-based. Conditions: Tar-only cells; for response mediated by Tar, in words: sub-millimolar range. The gist of the method: (§1)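 Receptorless E. coli VS181 [Δ(cheY cheZ) Δ(tar tsr tap trg aer)] carries the CheY‑YFP/CheZ‑CFP pair (pVS88) and a plasmid with the single receptor. Cells are grown in TB at 34°C, 275 r.p.m., with inducers, and harvested at OD600 0.6. Buffer‑adapted cells get step addition and then removal of amino acid. YFP/CFP ratio (kinase activity) is read by fluorescence microscopy.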

Data set [1] concerns chemotaxis pathway in E. coli. The data set is described as follows: microbe, parasite or virus in culture. Conditions: for repellent response in wild type, in words: wild-type E. coli cells, tested up to 1 mM where no response; for pEC50: Escherichia coli. It counts as cell-based, Escherichia coli.
Another data set addresses Tsr (Escherichia coli, UniProt P02942). Briefly: FRET response in receptorless cells expressing Tsr as sole receptor. It counts as cell-based. Conditions: for response mediated by Tsr, in words: Tsr-only cells, sub-millimolar range. The gist of the method:
as §1

The subject of data set [2] is chemotaxis pathway in B. subtilis. The data set is described as follows: microbe, parasite or virus in culture. It counts as cell-based, Bacillus subtilis. Conditions: for pEC50: read-out: EC50 of attractant FRET response.
The next data set relates to E. coli. The data set is described as follows: Growth inhibition by individual amino acids in M9 glucose medium. It counts as cell-based, Escherichia coli. Conditions: 1 mM amino acid, M9 minimal glucose medium, culture density after 8 h. A digest of the protocol: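 Cells grown in modified M9 (47 mM Na2HPO4, 22 mM KH2PO4, 8 mM NaCl, 2 mM MgSO4, 100 μM CaCl2) with glucose as carbon source. A single L‑amino acid (1 mM final) was added at the start; 37°C, 120 r.p.m. OD600 read after 8 h and normalised to a control culture without added amino acid.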

The mark [3] stands for this setting: read-out: EC50 of repellent response.
The mark [4] stands for this setting: read-out: EC50 of attractant FRET response.

Sequence of Tsr (P02942 whole entry): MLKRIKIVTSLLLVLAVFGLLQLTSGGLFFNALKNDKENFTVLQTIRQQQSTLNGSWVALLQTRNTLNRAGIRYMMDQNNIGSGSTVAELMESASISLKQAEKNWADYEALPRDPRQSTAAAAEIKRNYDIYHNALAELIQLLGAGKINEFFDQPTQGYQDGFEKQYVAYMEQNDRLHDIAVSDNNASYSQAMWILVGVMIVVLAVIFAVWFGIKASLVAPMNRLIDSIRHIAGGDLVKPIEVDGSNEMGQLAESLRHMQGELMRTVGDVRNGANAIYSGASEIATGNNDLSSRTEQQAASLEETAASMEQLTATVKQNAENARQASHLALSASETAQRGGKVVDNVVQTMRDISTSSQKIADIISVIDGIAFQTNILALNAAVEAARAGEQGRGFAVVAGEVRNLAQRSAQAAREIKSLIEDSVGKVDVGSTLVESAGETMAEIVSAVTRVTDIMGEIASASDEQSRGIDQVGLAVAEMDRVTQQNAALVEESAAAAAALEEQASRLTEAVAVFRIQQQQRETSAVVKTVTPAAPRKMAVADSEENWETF
Sequence of Tsr (P0A964 whole entry partner): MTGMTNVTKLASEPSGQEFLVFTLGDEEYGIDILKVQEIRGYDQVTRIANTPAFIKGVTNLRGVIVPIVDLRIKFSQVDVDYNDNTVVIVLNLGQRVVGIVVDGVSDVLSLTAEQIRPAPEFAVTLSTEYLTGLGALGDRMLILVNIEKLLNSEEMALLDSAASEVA
Sequence of Tsr (P07363 whole entry partner): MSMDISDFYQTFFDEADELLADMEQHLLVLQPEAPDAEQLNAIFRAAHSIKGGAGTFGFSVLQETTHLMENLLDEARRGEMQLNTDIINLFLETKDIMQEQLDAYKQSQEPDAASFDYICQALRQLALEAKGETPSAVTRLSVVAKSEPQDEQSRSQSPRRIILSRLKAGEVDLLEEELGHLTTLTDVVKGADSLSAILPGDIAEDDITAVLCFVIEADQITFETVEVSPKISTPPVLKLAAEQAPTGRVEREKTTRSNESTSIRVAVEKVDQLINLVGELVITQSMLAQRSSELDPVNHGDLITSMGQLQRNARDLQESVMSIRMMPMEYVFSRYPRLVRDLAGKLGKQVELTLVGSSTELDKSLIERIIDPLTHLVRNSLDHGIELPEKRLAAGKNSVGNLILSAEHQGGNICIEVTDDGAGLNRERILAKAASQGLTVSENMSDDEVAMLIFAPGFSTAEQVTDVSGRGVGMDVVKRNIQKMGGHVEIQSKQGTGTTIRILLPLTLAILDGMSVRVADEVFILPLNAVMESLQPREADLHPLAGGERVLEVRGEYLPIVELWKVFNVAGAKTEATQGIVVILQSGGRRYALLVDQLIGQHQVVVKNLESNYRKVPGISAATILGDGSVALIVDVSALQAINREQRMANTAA
Sequence of Tar (P07017 whole entry): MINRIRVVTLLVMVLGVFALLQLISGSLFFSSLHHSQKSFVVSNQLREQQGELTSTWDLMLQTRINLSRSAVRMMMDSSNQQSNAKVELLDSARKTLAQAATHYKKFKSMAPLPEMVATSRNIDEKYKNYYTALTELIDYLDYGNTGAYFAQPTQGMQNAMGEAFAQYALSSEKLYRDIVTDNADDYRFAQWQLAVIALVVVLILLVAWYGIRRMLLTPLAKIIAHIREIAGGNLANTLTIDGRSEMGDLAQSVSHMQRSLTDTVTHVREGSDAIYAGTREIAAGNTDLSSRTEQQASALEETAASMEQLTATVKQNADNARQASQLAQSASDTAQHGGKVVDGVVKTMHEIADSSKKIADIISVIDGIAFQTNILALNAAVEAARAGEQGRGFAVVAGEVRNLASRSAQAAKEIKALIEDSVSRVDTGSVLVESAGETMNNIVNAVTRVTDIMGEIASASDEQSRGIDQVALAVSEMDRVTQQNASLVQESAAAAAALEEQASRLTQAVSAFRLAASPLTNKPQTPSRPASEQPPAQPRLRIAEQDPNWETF
Sequence of Tar (P0A964 whole entry partner): as the sequence (P0A964 whole entry partner) above
Sequence of Tar (P07363 whole entry partner): as the sequence (P07363 whole entry partner) above

Regarding `CSCC[C@H](N)C(=O)O` [Methionine], the “response mediated by Tar, in words” value at Tar is “attractant responses”. Moreover, in data set [1], the “attractant response in words” value is recorded as “weak attractant responses”.
For the compound `N[C@@H](Cc1ccccc1)C(=O)O` [Phenyalanine, phenylalanine], the “repellent response in wild type, in words” value in data set [1] is recorded as “no obvious repellent response”. In addition, the “repellent response in Tsr-only cells, in words” value on Tsr is recorded as “weak repellent responses”.
As for `NCCCC[C@H](N)C(=O)O` [Lysine], the “FRET response in words” value in data set [2] (B. subtilis) is reported as “did not elicit clear responses”.
For the compound `C[C@H](N)C(=O)O` [Alanine], the “response mediated by Tar, in words” value on Tar is reported as “attractant responses”. Besides, the “response mediated by Tsr, in words” value on Tsr is reported as “attractant responses”.
Turning to `N[C@@H](Cc1c[nH]cn1)C(=O)O` [Histidine], the “FRET response in words” value in data set [2] (B. subtilis) is given as “lesser maximal activation”. In addition, the “repellent response in wild type, in words” value in data set [1] is “no obvious repellent response”. The “repellent response in Tsr-only cells, in words” value at Tsr was “weak repellent responses”.
As to `N[C@@H](Cc1ccc(O)cc1)C(=O)O` [Tyrosine], the “FRET response in words” value in data set [2] (B. subtilis) is “lesser maximal activation”.
Usually pEC50 stands for the negative decadic logarithm of the EC50, by convention in mol/L. As to `NC(=O)C[C@H](N)C(=O)O` [Aparagine, Asparagine], on Tar, the “response mediated by Tar, in words” value was “attractant responses”. Also, the negative-log EC50 (pEC50) in data set [2] (Bacillus subtilis) was more than 6.00. In addition, the “response mediated by Tsr, in words” value on Tsr is “attractant responses”.
With `CC[C@H](C)[C@H](N)C(=O)O` [Isoleucine], the negative logarithm of the EC50 (pEC50) in data set [1] (setting [3]) is 2.52 to 4.00. Besides, the “repellent response in wild type, in words” value in data set [1] was “clear repellent responses”.
As for `N[C@@H](Cc1c[nH]c2ccccc12)C(=O)O` [Tryptophan], the “FRET response in words” value in data set [2] (B. subtilis) is “lesser maximal activation”. For the same compound, the pEC50 in data set [1] (setting [3]) is 2.52 to 4.00. For the same compound, the “repellent response in wild type, in words” value in data set [1] was “clear repellent responses”.
Turning to `NCC(=O)O` [Glycine], the “response mediated by Tar, in words” value on Tar was “attractant responses”. At Tsr, the “response mediated by Tsr, in words” value is reported as “attractant responses”.
Regarding `N[C@@H](CS)C(=O)O` [Cysteine], the growth inhibition entry in the data set with E. coli was “significant growth inhibition”. For the same compound, the “response mediated by Tar, in words” value on Tar is recorded as “attractant responses”. In addition, the pEC50 in data set [2] (Bacillus subtilis) was more than 6.00; in data set [1] (setting [4]), more than 5.00. The “response mediated by Tsr, in words” value on Tsr is “attractant responses”.
Take `N[C@@H](CO)C(=O)O` [Serine]: in the data set with E. coli, the growth inhibition result is on record as “significant growth inhibition”. For the same compound, the “level at which the response saturated” value on Tar (saturating concentration) was ~20 % of the initial activity. For the same compound, the “response mediated by Tar, in words” value on Tar was “attractant responses”. In addition, the negative logarithm of the EC50 (pEC50) in data set [1] (setting [4]) was more than 5.00. Further, the “response mediated by Tsr, in words” value at Tsr is given as “attractant responses”.
Turning to `N=C(N)NCCC[C@H](N)C(=O)O` [Arginine], the “FRET response in words” value in data set [2] (B. subtilis) is given as “did not elicit clear responses”.
Regarding `C[C@@H](O)[C@H](N)C(=O)O` [Threonine], in data set [1] (wild-type E. coli, millimolar concentrations), the “attractant response in words” value is “weak attractant responses”.
With `N[C@@H](CC(=O)O)C(=O)O` [Aspartate], the “response mediated by Tar, in words” value on Tar is “attractant responses”. The negative-log EC50 (pEC50) in data set [2] (Bacillus subtilis) was less than 3.00; in data set [1] (setting [4]), more than 5.00. Moreover, in data set [1], the “repellent response in wild type, in words” value is given as “no obvious repellent response”. For the same compound, on Tsr, the “repellent response in Tsr-only cells, in words” value was “weak repellent responses”.
`N[C@@H](CCC(=O)O)C(=O)O` [Glutamate]: at Tar, the “response mediated by Tar, in words” value was “attractant responses”. Moreover, in data set [2] (B. subtilis), the negative logarithm of the EC50 (pEC50) is less than 3.00. For the same compound, in data set [1], the “repellent response in wild type, in words” value was “no obvious repellent response”. Also, on Tsr, the “repellent response in Tsr-only cells, in words” value is “weak repellent responses”.
With `CC(C)[C@H](N)C(=O)O` [Valine], the growth inhibition entry in the data set on E. coli is on record as “significant growth inhibition”. Besides, the pEC50 in data set [1] (setting [3]) was 2.52 to 4.00. In addition, in data set [1], the “repellent response in wild type, in words” value is given as “clear repellent responses”.
For the compound `O=C(O)[C@@H]1CCCN1` [Proline], the pEC50 in data set [2] (Bacillus subtilis) is more than 6.00.
`CC(C)C[C@H](N)C(=O)O` [Leucine]: in the data set with E. coli, the growth inhibition entry is “significant growth inhibition”. Moreover, in data set [1] (setting [3]), the pEC50 was 2.52 to 4.00. Moreover, the “repellent response in wild type, in words” value in data set [1] is reported as “clear repellent responses”.
On to `NC(=O)CC[C@H](N)C(=O)O` [Glutamine], for which the “repellent response in wild type, in words” value in data set [1] was “no obvious repellent response”. Moreover, the “repellent response in Tsr-only cells, in words” value at Tsr is “weak repellent responses”.
